Test results taken from PMC5668642 (Biochemistry and Biophysics Reports, 2015).

Assays:
PLCδ1-PH domain [1] = biological target: T1, PLCδ1-PH domain (Rattus norvegicus, UniProt P10688); assay: Competitive surface plasmon resonance assay, PI; format: binding; conditions: for inhibition at 5 µM: pH 7.4, read-out: Relative inhibitory activity (%), PI(4,5)P2/PLCδ1-PH
T1 sequence (P10688 1-131): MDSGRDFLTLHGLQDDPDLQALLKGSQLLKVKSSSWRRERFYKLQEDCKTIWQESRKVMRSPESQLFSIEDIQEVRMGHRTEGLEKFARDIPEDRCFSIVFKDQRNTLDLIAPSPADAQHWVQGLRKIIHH
Method in brief: (§1)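 L1 chip, 25 °C, 20 mM HEPES pH 7.4, 0.16 M KCl, 30 µL/min. Active surface PC/PE/PS/PIP (57:20:20:3): PI(4,5)P2 for rat PLCδ1-PH (1-131), PI(3,4,5)P3 for human AKT1-PH (1-121) and mouse GRP1-PH (1-127), PI(3,4)P2 for human TAPP1-PH (180-305). BSA-blocked PC/PE/PS reference. Domain (500 nM) preincubated 30 min with compound (0–20 or 0–200 µM). % inhibition from RU at 180 s; IC50 by Langmuir fit; triplicates.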

AKT1-PH domain [2] = biological target: T2, AKT1-PH domain (Homo sapiens, UniProt P31749); assay: Isothermal titration calorimetry, AKT1-PH domain; format: binding; conditions: 25 °C
Method in brief: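 Human AKT1-PH domain (residues 1–121, E. coli BL21-DE3) in the sample cell at 25 °C, 500 rpm. Titrated with 20 × 2 µL injections of test compound (2 mM) at 2.0 min intervals. ΔG derived as ΔH − TΔS.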

PLCδ1-PH domain [3] = biological target: T1, PLCδ1-PH domain; assay: Competitive protein-to-membrane FRET displacement assay; format: binding
Method in brief: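 Rat PLCδ1-PH (1-131) is prebound to excess PC/PE/PS/dPE/PI(4,5)P2 (56:20:20:1:3) vesicles (100 µM total lipid) in 20 mM Tris pH 7.4, 0.16 M NaCl, at room temperature. Compound is titrated 0–70 µM. Protein-to-membrane FRET is read at ex 280/em 505 nm, corrected for PC/PE/PS/dPE (59:20:20:1) vesicles, dilution and dPE background. Apparent KI comes from a nonlinear least-squares fit.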

[4] = test system: GFP-tagged PLCδ1-PH domain in A549 cells; assay: Cellular translocation of GFP-tagged PLCδ1-PH domain; format: cell-based, Human; conditions: 0–100 μM, 30 min
Method in brief: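 A549 cells grown on coverslips in RPMI-1640 with 10% heat-inactivated FBS and penicillin/streptomycin at 37 °C, 5% CO₂. Transfected 24 h after seeding with GFP-PLCδ1-PH using polyethylenimine in Opti-MEM, then returned to complete medium after 24 h. Cells washed into serum-free medium and exposed to test compound (5–100 µM; DMSO <5%) for 30 min. PBS-washed, fixed in 4% paraformaldehyde for 15 min, and imaged by confocal at 488 nm excitation.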

AKT1-PH domain [5] = biological target: T2, AKT1-PH domain; assay: Competitive surface plasmon resonance assay, PI; format: binding; conditions: for inhibition at 5 µM: read-out: Relative inhibitory activity (%), PI(3,4,5)P3/AKT1-PH
Method in brief: as §1

GRP1-PH domain = biological target: T3, GRP1-PH domain (Mus musculus, UniProt O08967); assay: Competitive surface plasmon resonance assay, PI; format: binding; conditions: for inhibition at 5 µM: read-out: Relative inhibitory activity (%), PI(3,4,5)P3/GRP1-PH
T3 sequence (O08967 264-380 limits assumed): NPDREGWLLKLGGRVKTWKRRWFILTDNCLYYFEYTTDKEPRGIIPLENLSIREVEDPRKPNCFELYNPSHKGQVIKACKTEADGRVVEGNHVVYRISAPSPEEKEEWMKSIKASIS
Method in brief: as §1

TAPP1-PH domain = TAPP1-PH domain (Homo sapiens, UniProt Q9HB21); assay: Competitive surface plasmon resonance assay, PI; format: binding; conditions: for inhibition at 5 µM: read-out: Relative inhibitory activity (%), PI(3,4)P2/TAPP1-PH
Method in brief: as §1

PLCδ1-PH domain [6] = biological target: T1, PLCδ1-PH domain; assay: Isothermal titration calorimetry, PLCδ1-PH domain; format: binding; conditions: 25 °C; 20 mM HEPES pH 7.4, 0.16 M KCl
Method in brief: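 Rat PLCδ1-PH domain (residues 1–131, E. coli BL21-DE3) at 200 μM, dialysed into 20 mM HEPES pH 7.4 with 0.16 M KCl. Titrated at 25 °C, 500 rpm, with 20 × 2 µL injections at 2.0 min intervals of test compound (2 mM) dissolved in the final dialysate. ΔG derived as ΔH − TΔS.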

AKT1-PH domain [7] = biological target: T2, AKT1-PH domain; assay: Liposome pull-down assay, PI; format: binding; conditions: protein 50 μM; compound 100 μM; PC/PE/PS/PI(3,4,5)P3 (57:20:20:3)
Method in brief: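 Human AKT1-PH (1-121) is incubated 30 min with 40 µg sucrose-loaded, sonicated/extruded vesicles (± compound) in 20 mM Tris pH 7.4, 100 mM KCl, 5 mM MgCl2, 0.3 mg/mL BSA. Vesicles were pelleted beforehand at 100,000g, 4 °C. Bound and free protein are separated at 100,000g, 30 min, 4 °C. Supernatant and pellet are run on Coomassie-stained SDS-PAGE.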

PLCδ1-PH domain [8] = biological target: T1, PLCδ1-PH domain; assay: Circular dichroism of PLCδ1-PH domain with compounds; conditions: PLCδ1-PH 1 μM; 10 mM phosphate, 10 mM NaCl, pH 7.2
Method in brief: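 Rat PLCδ1-PH domain (residues 1-131, expressed in E. coli BL21-DE3) is scanned by far-UV CD from 190 to 245 nm, alone and with test compounds present.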

PLCδ1-PH domain [9] = biological target: T1, PLCδ1-PH domain; assay: Liposome pull-down assay, PI; format: binding; conditions: protein 50 μM; compound 100 μM; PC/PE/PS/PI(4,5)P2 (57:20:20:3)
Method in brief: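 Sucrose-loaded PC/PE/PS/PI(4,5)P₂ vesicles made by sonication and extrusion, pelleted at 100,000g, and resuspended in 20 mM Tris pH 7.4 with 100 mM KCl and 5 mM MgCl₂. Rat PLCδ1-PH domain incubated with vesicles (40 µg in 100 µL) for 30 min with 0.3 mg/mL BSA, with or without test compound; PC/PE/PS vesicles as control. Spun at 100,000g for 30 min at 4 °C; supernatant and pellet run on Coomassie-stained SDS-PAGE.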

TAPP1-PH domain, sequence (Q9HB21 180-305): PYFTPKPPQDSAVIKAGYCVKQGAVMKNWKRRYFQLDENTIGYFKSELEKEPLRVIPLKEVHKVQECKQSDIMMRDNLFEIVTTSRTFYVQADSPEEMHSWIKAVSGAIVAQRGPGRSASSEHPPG
T2 sequence (P31749 1-121): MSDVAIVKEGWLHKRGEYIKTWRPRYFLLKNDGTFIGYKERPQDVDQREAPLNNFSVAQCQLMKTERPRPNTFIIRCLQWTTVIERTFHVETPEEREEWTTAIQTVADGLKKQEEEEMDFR

Row | Effect on PLCδ1-PH domain binding to PC/PE/PS/PI(4,5)P2 liposome (PLCδ1-PH domain [1]; competitive SPR, negative control, data not shown) | Ki (PLCδ1-PH domain [3]) [µM] | IC50 (AKT1-PH domain [5]) [nM] | inhibition at 5 µM (AKT1-PH domain [5]) [%] | IC50 (GRP1-PH domain) [nM] | inhibition at 5 µM (GRP1-PH domain) [%] | IC50 (TAPP1-PH domain) [nM] | inhibition at 5 µM (TAPP1-PH domain) [%] | Inhibition of PI(3,4,5)P3/AKT1-PH domain interaction (SDS-PAGE) (AKT1-PH domain [7]) | Change in secondary structural pattern of PLCδ1-PH domain (far UV-CD) (PLCδ1-PH domain [8]) | IC50 (PLCδ1-PH domain [1]) [nM] | inhibition at 5 µM (PLCδ1-PH domain [1]) [%] | SMILES | ITC titration behaviour with AKT1-PH domain (AKT1-PH domain [2]) | Displacement of PLCδ1-PH domain from plasma membrane (confocal images) [4] | ITC titration behaviour with PLCδ1-PH domain (PLCδ1-PH domain [6]) | Inhibition of PLCδ1-PH domain binding to PI(4,5)P2 containing liposomes (SDS-PAGE) (PLCδ1-PH domain [9])
1 | did not affect | – | – | – | – | – | – | – | – | – | – | – | Cn1cc(CO)nn1 [(1-methyl-1H-1,2,3-triazol-4-yl)methanol, reference compound] | – | – | – | –
2 | – | 60.4 | 175 ± 21 | 44 ± 2 | 145 ± 11 | 56 ± 3 | 647 ± 33 | 18 ± 2 | more strongly than compound CIP-4 | almost no change | 113 ± 7 | 83 ± 4 | O=[N+]([O-])c1ccc(Cn2cc(CO)nn2)cc1 [CIP-1] | exothermic reaction with two-step binding mechanism | extent of displacement of PLCδ1-PH domain from PM is lowered | exothermic reaction with one-step binding mechanism | not that efficient in displacing the PLCδ1-PH domain
3 | – | – | 315 ± 32 | 55 ± 2 | 216 ± 9 | 58 ± 5 | 106 ± 8 | 41 ± 4 | – | – | 159 ± 11 | 62 ± 3 | OCc1cn(Cc2ccccc2)nn1 [CIP-2] | – | – | – | –
4 | – | – | – | 4 ± 1 | – | – | – | – | – | – | – | – | CCOC(=O)Cn1cc(CO)nn1 [CIP-3] | – | – | – | –
